Calls of active or inactive are those of the source. No cut-off for these calls is given here.
Key:
[1] = target: T1, Protein-glutamine gamma-glutamyltransferase (Homo sapiens, UniProt P21980); test: Inhibition of human transglutaminase 2 using Cbz-Gln-Gly as a substrate by GDH-coupled assay
T1 sequence (P21980 whole entry): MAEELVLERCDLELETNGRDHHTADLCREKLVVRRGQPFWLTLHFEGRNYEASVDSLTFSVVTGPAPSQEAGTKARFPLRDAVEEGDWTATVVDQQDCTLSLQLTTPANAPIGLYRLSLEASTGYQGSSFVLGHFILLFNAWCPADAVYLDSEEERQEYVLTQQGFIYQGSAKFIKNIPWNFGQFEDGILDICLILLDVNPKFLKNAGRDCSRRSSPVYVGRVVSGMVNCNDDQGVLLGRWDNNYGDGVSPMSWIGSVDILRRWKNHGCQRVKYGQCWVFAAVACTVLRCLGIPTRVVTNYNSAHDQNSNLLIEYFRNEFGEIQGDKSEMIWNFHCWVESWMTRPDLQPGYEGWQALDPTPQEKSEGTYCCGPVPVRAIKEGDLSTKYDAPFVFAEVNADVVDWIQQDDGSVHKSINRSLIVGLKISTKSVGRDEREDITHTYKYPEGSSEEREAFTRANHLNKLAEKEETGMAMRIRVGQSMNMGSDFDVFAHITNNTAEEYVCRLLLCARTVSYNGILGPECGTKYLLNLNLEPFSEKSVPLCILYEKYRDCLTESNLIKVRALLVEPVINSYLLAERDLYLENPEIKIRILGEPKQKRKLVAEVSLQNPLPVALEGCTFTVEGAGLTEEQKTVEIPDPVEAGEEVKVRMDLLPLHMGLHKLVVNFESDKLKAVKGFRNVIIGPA
In short: (§1)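 Glutamate dehydrogenase-coupled deamidation assay with human TG2 at 0.5 µM and Cbz-Gln-Gly as acyl donor substrate. […] Ki values were derived from kinetic analysis in a mixed inhibition model, with α taken as the Ki'/Ki ratio. Errors were typically under 10%.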

[2] = target: T1, Protein-glutamine gamma-glutamyltransferase; test: Inhibition of human transglutaminase 2 using ZGBC as a substrate after 30 to 60 mins by fluorometric assay
In short: (§2)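 Direct fluorometric assay following TG2-catalysed release of 7-hydroxycoumarin from an ester substrate, with human TG2 at 15 nM. […] Ki and α were derived from a mixed inhibition model, with α as the Ki'/Ki ratio.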

[3] = target: T2, Protein-glutamine gamma-glutamyltransferase (Homo sapiens) (UniProt P21980); test: Partial inhibition of human transglutaminase 2 using ZGBC as a substrate after 30 to 60 mins by fluorometric assay; parameters: concentration or dose not given beside the values; in short: as §2
T2 sequence (whole entry): T1 sequence (P21980 whole entry)

[4] = target: T2, Protein-glutamine gamma-glutamyltransferase (Homo sapiens); test: Partial inhibition of human transglutaminase 2 using Cbz-Gln-Gly as a substrate by GDH-coupled assay; details: concentration not given here; in short: as §1
[5] = target: T2, Protein-glutamine gamma-glutamyltransferase (Homo sapiens); details: 2 to 8 uM

SMILES | IC50 [1] | Ki [1] | IC50 [2] | other results
Cc1cc(C)c(CN2C(=O)C(=O)c3ccccc32)cc1CN1C(=O)C(=O)c2ccccc21 | 40 µM | 11 µM |  | 
O=C1Nc2ccc([N+](=O)[O-])cc2/C1=C\C(=O)c1cccnc1 | 7.9 µM |  | 1.7 µM | 
COc1ccc(C(=O)/C=C2/C(=O)Nc3cccc(Cl)c32)cc1 | 1.1 µM |  | 1.3 µM | 
COC(=O)c1cccc(CN2C(=O)/C(=C/C(=O)c3cccnc3)c3c(Cl)cccc32)c1 | 1.1 µM |  | 5.6 µM | 
O=C1Nc2cccc(Cl)c2/C1=C\C(=O)c1cncc(Br)c1 | 1.4 µM |  | 0.97 µM | 
O=C1Nc2ccc(Br)cc2/C1=C\C(=O)c1cccnc1 | 4.8 µM | 3 µM | 0.56 µM | Ki [2]: 0.68 µM
O=C1Nc2ccccc2/C1=C1/Nc2ccccc2C1=O [INDIRUBIN] | > 100 µM |  |  | 
O=C1Nc2ccccc2C1=O [ISATIN] | > 250 µM |  |  | 
CN(C)C(=O)CN1C(=O)/C(=C/C(=O)c2cccnc2)c2c(Cl)cccc21 | 5.5 µM |  | 9.2 µM | 
O=C(/C=C1/C(=O)N(CCc2ccccc2)c2cccc(Cl)c21)c1cccnc1 | 1.5 µM |  | 2.9 µM | 
CN1C(=O)/C(=C/C(=O)c2cccnc2)c2c(Cl)cccc21 | 4 µM | 4 µM | 11 µM | 
O=C(/C=C1/C(=O)N(CCCc2ccccc2)c2cccc(Cl)c21)c1cccnc1 | 1.3 µM |  | 1 µM | 
CC(=O)/C=C1/C(=O)Nc2c(Cl)cccc21 | 4.7 µM |  | 3.9 µM | 
Cc1cc(CN2C(=O)C(=O)c3ccccc32)c(C)cc1CN1C(=O)C(=O)c2ccccc21 | > 250 µM |  |  | 
O=C1Nc2cccc(Cl)c2/C1=C\C(=O)c1ccc(Cl)cc1 | 0.8 µM |  | 0.09 µM | inhibition [3]: 60%
CC(=O)/C=C1/C(=O)Nc2ccccc21 | 11 µM | 10 µM | 19 µM | 
O=C1Nc2ccc(Cc3ccc4c(c3)C(=O)C(=O)N4)cc2C1=O | 30 µM | 15 µM |  | 
O=C1Nc2cccc(Cl)c2/C1=C\C(=O)c1cccnc1 | 0.9 µM | 1.3 µM | 1.7 µM | 
COC(=O)c1ccc(CN2C(=O)/C(=C/C(=O)c3cccnc3)c3c(Cl)cccc32)cc1 | 1.2 µM |  | 0.66 µM | 
O=C(/C=C1/C(=O)N(CC2CCCCC2)c2cccc(Cl)c21)c1cccnc1 | 2.1 µM |  | 6.7 µM | 
O=C1Nc2ccccc2/C1=C\C(=O)c1cccnc1 | 22 µM | 12 µM | 8.5 µM | 
O=C1Nc2ccccc2/C1=C1\C(=O)Nc2ccccc21 [ISOINDIGO] | 8 µM | 41 µM |  | 
COc1ccncc1C(=O)/C=C1/C(=O)Nc2cccc(Cl)c21 | 1.4 µM |  | 0.95 µM | inhibition [3]: 50%
CC(C)N1C(=O)/C(=C/C(=O)c2cccnc2)c2c(Cl)cccc21 | 1.4 µM |  | 1.5 µM | 
O=C1Nc2cccc(Br)c2/C1=C\C(=O)c1cccnc1 | 0.9 µM | 0.4 µM | 1 µM | Ki [2]: 0.25 µM

SMILES | IC50 [1] | Ki [1] | IC50 [2] | other results
Nc1cccc(C(=O)/C=C2/C(=O)Nc3cccc(Cl)c32)c1 | 1.4 µM |  | 1.8 µM | 
CC(C)CN1C(=O)/C(=C/C(=O)c2cccnc2)c2c(Cl)cccc21 | 1 µM |  | 4.1 µM | 
O=C1C(=O)N(CN2C(=O)C(=O)c3ccccc32)c2ccccc21 | 18 µM | 10 µM |  | 
O=C1Nc2c(Br)cccc2/C1=C\C(=O)c1cccnc1 | 2.9 µM |  | 3.2 µM | 
CC(=O)/C=C1/C(=O)Nc2cccc(Cl)c21 | 1.5 µM | 0.7 µM |  | 
Nc1ccc(C(=O)/C=C2/C(=O)Nc3cccc(Cl)c32)cc1 | 1.1 µM |  | 3 µM | inhibition [3]: 65%
O=C(/C=C1/C(=O)N(c2ccccc2)c2cccc(Cl)c21)c1cccnc1 | 0.8 µM |  | 0.57 µM | 
CCOC(=O)CN1C(=O)/C(=C/C(=O)c2cccnc2)c2c(Cl)cccc21 | 1.8 µM |  | 2.5 µM | 
CC(=O)/C=C1/C(=O)Nc2cc(OC(F)(F)F)ccc21 | 3.6 µM |  | 2.6 µM | 
O=C1Nc2cccc(Cl)c2/C1=C\C(=O)c1cccc(Cl)c1 | 0.7 µM |  | 2.8 µM | 
COc1ccccc1C(=O)/C=C1/C(=O)Nc2cccc(Cl)c21 | 0.9 µM |  | 0.74 µM | 
O=C1Nc2ccc(Oc3ccc4c(c3)C(=O)C(=O)N4)cc2C1=O | 25 µM | 3 µM |  | 
CC(=O)/C=C1/C(=O)Nc2cc(F)ccc21 | 11 µM | 5.4 µM | 20 µM | 
O=C1Nc2cc(Cl)ccc2/C1=C\C(=O)c1cccnc1 | 2.1 µM | 5.3 µM | 20 µM | inhibition [4]: 70%; inhibition [5]: Active
O=C1Nc2cccc(Cl)c2/C1=C\C(=O)c1ccncc1 | 1.2 µM |  | 1 µM | 
O=C1Nc2ccc(Cl)cc2/C1=C\C(=O)c1cccnc1 | 6 µM |  | 1.2 µM | 
CC(=O)/C=C1/C(=O)Nc2ccc(Cl)cc21 | 4.3 µM | 0.9 µM | 3.7 µM | 
O=C1Nc2cc(Br)ccc2/C1=C\C(=O)c1cccnc1 | 1.5 µM |  | 0.36 µM | inhibition [4]: 35%; inhibition [3]: 65%
O=C(/C=C1/C(=O)N(Cc2ccccc2)c2cccc(Cl)c21)c1cccnc1 | 1.5 µM | 0.41 µM | 0.36 µM | Ki [2]: 1 µM
Cc1ccc2c(c1)/C(=C\C(=O)c1cccnc1)C(=O)N2 | 6.3 µM |  | 4.5 µM | 
O=C1Nc2c(Cl)cccc2/C1=C\C(=O)c1cccnc1 | 7.3 µM |  | 1.6 µM | inhibition [3]: 70%
O=C1Nc2cccc(Cl)c2/C1=C\C(=O)c1ccccn1 | 1.1 µM |  | 0.89 µM | 
COc1cccc(C(=O)/C=C2/C(=O)Nc3cccc(Cl)c32)c1 | 1 µM |  | 1.1 µM | 
O=C1Nc2cccc(Cl)c2/C1=C\C(=O)c1ccccc1 | 2.8 µM | 3.3 µM | 20 µM | 

— ChEMBL document CHEMBL1770135, “Acylideneoxoindoles: a new class of reversible inhibitors of human transglutaminase 2” (Bioorg Med Chem Lett, 2011)
